A selection: hits, their analogues and other compounds. The true share with any hit is near 3.7%.
Kir21 block: Kir2.1 (mouse) channel inhibition; P35561; HEK293-Kir2.1, FluxOR thallium flux fluorescence; active compounds read low; B-score at 10 µM; 0.85% of 310,000 active; AID 1672;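 active = fluorescence ratio B-score at or below minus 3 SD of library scores, with starting-brightness B-score within 2 SD, cut at about -4.2 in these data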;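 note: channel flux triggered by added potassium and thallium sulfate stimulus; B-score of peak minus minimum fluorescence over baseline after thallium stimulus; more negative B-score means stronger Kir2.1 block with less thallium influx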
KCNK3 inh: human KCNK3 channel inhibition, primary screen; 0.84% of 340,000 active; CHO-KCNK3 thallium flux, FluxOR fluorescence; active compounds read low; O14649; B-score at 10 µM;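 active = B-score under library mean minus 4 SD, starting fluorescence ratio at most library mean plus 5 SD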;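 note: more negative B-score means stronger inhibition of thallium flux through KCNK3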
KCNQ1 inh: inhibitors of human KCNQ1 potassium channel; B-score at 10 µM; P51787; 1.3% of 310,000 active; CHO-K1 KCNQ1, FluxOR thallium flux fluorescence; active compounds read high; AID 2642;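 active = compounds whose thallium flux B-score, printed positive for inhibition, exceeds three library SD while starting fluorescence stays within three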;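 note: channel opened by potassium depolarization with thallium stimulus after 20 min compound exposure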
Target sequence (P51787 whole entry, looked up): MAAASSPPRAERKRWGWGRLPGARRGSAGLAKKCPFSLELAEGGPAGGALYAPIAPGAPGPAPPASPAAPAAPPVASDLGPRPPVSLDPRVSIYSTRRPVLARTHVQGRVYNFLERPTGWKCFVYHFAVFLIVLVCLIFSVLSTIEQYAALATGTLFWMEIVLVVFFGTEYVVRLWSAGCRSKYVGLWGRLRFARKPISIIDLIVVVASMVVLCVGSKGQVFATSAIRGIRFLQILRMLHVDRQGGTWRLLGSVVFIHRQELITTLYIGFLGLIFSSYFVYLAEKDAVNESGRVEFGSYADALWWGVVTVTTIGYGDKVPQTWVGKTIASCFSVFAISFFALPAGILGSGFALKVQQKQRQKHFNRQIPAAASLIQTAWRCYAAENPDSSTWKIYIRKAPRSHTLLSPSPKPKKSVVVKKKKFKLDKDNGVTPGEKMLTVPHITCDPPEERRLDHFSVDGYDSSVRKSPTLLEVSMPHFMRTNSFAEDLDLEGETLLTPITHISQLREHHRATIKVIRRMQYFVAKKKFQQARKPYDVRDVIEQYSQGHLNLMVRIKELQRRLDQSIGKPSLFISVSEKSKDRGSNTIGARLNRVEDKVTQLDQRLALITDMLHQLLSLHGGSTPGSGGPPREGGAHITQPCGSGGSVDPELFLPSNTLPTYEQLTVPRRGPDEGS
KCNQ1 act: human KCNQ1 channel potentiation or activation | P51787 | CHO-K1 KCNQ1, thallium flux FluxOR fluorescence; active compounds read high | B-score at 10 µM | 0.35% of 310,000 active | AID 2648;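 active = fluorescence ratio B-score, a plate-corrected score, at least three library SD, with initial intensity B-score within 5 SD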
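Assay system: stable KCNQ1 CHO-K1 line; medium: assay buffer, equal DMSO in all wells; timing: 90 min dye loading and 20 min compound exposure, both at room temperature; technique: kinetic FluxOR thallium fluorescence, 10-s 1-Hz baseline, 110-s post-stimulus read; read-out basis: B score of baseline-normalized fluorescence ratio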
hERG rescue: shields human hERG channel from block by proarrhythmic agents; Q12809; CHO-hERG, FluxOR thallium flux, dofetilide IC70 present; activation (rescue from dofetilide block), less the hit threshold, % at 10 µM; 0.51% of 310,000 active; AID 1511;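 active = activation above the mean of controls blocked by dofetilide plus 5 SD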;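 note: thallium influx through hERG after potassium depolarization seen as dye fluorescence rise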
KCNK9 inh: blocks the human KCNK9 two-pore domain potassium channel; Q9NPC2; HEK293 KCNK9, FluxOR thallium flux fluorescence; active compounds read low; B-score at 10 µM; 1.2% of 310,000 active;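 active = ratio B-score over 3 SD below the library mean, with starting fluorescence within 5 SD of its mean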;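 note: negative B-score means less thallium flux so channel inhibition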
A number is an active result; n = inactive; x = no result shown.

SMILES	Kir21 block	KCNK3 inh	KCNQ1 inh	KCNQ1 act	hERG rescue	KCNK9 inh
Cn1c(N/N=C/c2c[nH]c3ccccc23)nc2ccccc21	-5.21	n	n	n	n	n
CC(=O)Oc1ccc(C(=O)Nc2cc(C)on2)cc1	n	n	n	n	n	n
CC(OC(=O)c1cc(Br)ccc1O)C(=O)Nc1ccc(S(=O)(=O)N2CCCC2)cc1 (stereo not drawn)	n	n	n	n	n	n
CCCN(CCC)Cc1c(C(=O)N/N=C/C(C)=C\c2ccco2)nnn1-c1nonc1N	n	n	n	16	n	n
CC(=O)Nc1ccc2c(c1)C(N1CC3CCC(CC3)C1)c1ccccc1-2 (stereo not drawn)	x	-10.5	x	x	x	x
O=C(NC(=S)N1CCc2ccccc21)c1ccccc1Br	n	n	n	45	52	n
Cc1[nH]c2ccc(F)cc2c1CCN(Cc1ccncc1)C(=S)Nc1ccc(F)cc1	n	n	n	n	n	-7.1
COc1cccc(/C=N/n2c(SC)nnc2-c2ccccc2)c1OC	n	n	n	n	n	n
Cc1cccc(NC(=S)NCC(c2ccccc2)N(C)C)c1 (stereo not drawn)	n	n	n	n	n	n
Cc1cc2nccnc2cc1C	x	n	x	x	x	x
COc1ccc(/C=N/Nc2cc(C)nc(-n3nc(C)cc3C)n2)cc1	n	n	n	n	n	-6.66
O=C(COc1ccccc1)N(Cc1ccco1)c1ccc(O)cc1	n	n	n	n	n	n
CC(C)OC(=O)NC(c1ccccc1)C(Cl)(Cl)Cl (stereo not drawn)	n	n	n	n	n	n
COc1cc(OC)c(C2CC(=O)N3CN(c4ccccc4)CSC3=C2C#N)cc1OC (stereo not drawn)	n	n	n	n	n	n
CC(C)C(CCN1C(=O)c2ccccc2C1=O)c1ccco1 (stereo not drawn)	n	n	n	n	n	n
Cc1ccc(C2=NN(C(=O)CCC(=O)O)C(c3ccc4c(c3)OCO4)C2)cc1 (stereo not drawn)	n	n	n	n	n	n
COCCn1c(C)cc(C(=O)COC(=O)/C=C/c2c(C)nn(C3CCS(=O)(=O)C3)c2Cl)c1C (stereo not drawn)	n	n	n	n	n	n
CC1CCCC(C)N1C(=O)CSCc1ccc(Cl)cc1 (stereo not drawn)	-4.94	n	n	n	n	n
CN1CCN(C(CNC(=O)Nc2ccc(Cl)cc2)c2ccc(F)cc2)CC1 (stereo not drawn)	n	n	6	n	n	n
O=C(O)COc1ccc(F)cc1Br	n	n	n	n	n	n
Cc1cccc(CN2CCC(C(=O)Nc3ccc(Oc4cccnc4)cc3)CC2)c1	-4.3	n	n	n	n	n
CC1CCN(C(=O)CCc2nnc3ccc(NCCCN4CCCC4=O)nn23)CC1	n	n	n	n	n	n
COC(=O)C/C=N/N=C1/NC(=O)/C(=C/C(=O)O)S1	n	n	n	n	n	n
CCCOC(=O)c1c(N)sc2c1CCC2	n	n	n	n	n	n
CSCCC(NC(=O)c1ccccc1)C(=O)N1CC(C)OC(C)C1 (stereo not drawn)	x	n	x	x	x	x
SMILES	Kir21 block	KCNK3 inh	KCNQ1 inh	KCNQ1 act	hERG rescue	KCNK9 inh
CCOCCCn1c(SCC(=O)Nc2cc(C(C)(C)C)nn2-c2ccccc2)nc2ccccc2c1=O	n	n	n	n	n	-7.26
COC(=O)c1ccccc1NC(=O)c1ccc(COc2ccccc2)o1	x	-10.3	x	x	x	x
CN(C)CCCn1c(SCC(=O)N2c3ccccc3Sc3ccccc32)nc2ccccc2c1=O	-5.21	n	n	n	n	n
O=C(c1ccccc1)n1ccc(-c2cnc(-c3ccccc3)s2)n1	n	n	n	n	n	n
O=C(NCc1ccc2c(c1)OCO2)c1ccc(CS(=O)(=O)c2cccc(C(F)(F)F)c2)o1	n	n	n	n	n	n
Cc1cccn(Cc2c(F)cccc2Cl)c1=O	n	n	n	n	n	n
CCOC(=O)c1c(-c2ccc(Cl)cc2)csc1NC(=O)CNCc1ccco1	n	n	n	n	n	n
COc1ccccc1C(=O)NNC(=S)NC(=O)c1sc2ccccc2c1Cl	n	n	n	25	25	n
Cc1ccc2nc(C)c(CN3CCN(c4ccc([N+](=O)[O-])cc4Cl)CC3)n2c1	n	n	9	n	n	n
CN(C)c1cccc(C(=O)OCC(=O)Nc2ccccc2Sc2ccccc2)c1	n	n	6	n	n	n
O=C(CN1C(=O)C2C3CC(C(Br)C3Br)C2C1=O)Nc1ccc(C(=O)O)cc1 (stereo not drawn)	n	n	n	n	n	n
COC(=O)CSc1nnc(-c2cccnc2)n1-c1cc(OC)cc(OC)c1	n	n	n	n	n	n
CCOc1ccc(C(=O)NC(=S)N(Cc2ccccc2)Cc2ccccc2)cc1	n	n	n	75	26.6	n
Cc1c(N2C(=O)/C(=C/c3cccc4ccccc34)SC2=S)c(=O)n(-c2ccccc2)n1C	n	n	n	n	n	n
Cc1ccccc1OCc1nc2ccccc2n1C	n	n	n	n	n	n
COc1ccccc1N(Cc1ccccc1)S(=O)(=O)c1cccc(C(=O)O)c1	n	n	n	n	n	n
Cc1sc2nc(SCC(=O)N(C)Cc3ccccc3)n(-c3ccccc3)c(=O)c2c1C	n	-8.72	n	n	n	n
O=C(NC(=S)NCCC1=CCCCC1)c1ccco1	n	n	n	27	30.2	n
COc1ccc(CNC(=O)CSc2cc(=O)n(C)c3ccccc23)cc1	n	n	n	n	n	n
CCn1c(SCC(=O)NCCc2ccccc2)nc2c([nH]c3ccccc32)c1=O	n	n	n	n	n	n
Cc1cccc(NC(=O)c2n[nH]c([N+](=O)[O-])c2Br)c1C	n	n	7	n	n	n
Cc1ccccc1-n1c2nc(=O)n(C)c(=O)c-2cc2ccccc21	n	n	7	n	n	n
N#CCCn1cc(C(=O)O)c(-c2ccc3ccccc3c2)n1	n	n	n	n	n	n
COc1ccc(NC(=O)c2nc[nH]c2C(=O)N2CCN(c3ccccc3)CC2)cc1	n	n	n	n	5.7	n
COc1cccc(OCCNCc2ccccc2)c1	n	n	n	n	n	n
SMILES	Kir21 block	KCNK3 inh	KCNQ1 inh	KCNQ1 act	hERG rescue	KCNK9 inh
O=C1C=C(c2ccc(F)c(Cl)c2)C[C@@H](c2ccc(F)cc2)C1	x	n	x	x	x	x
CC(=O)Nc1nc2c(F)cccc2s1	n	n	n	18	n	n
O=C(C[C@@H]1C/C=C\CCC(=O)OC[C@@H]2CCCN2C1=O)N[C@@H](CO)Cc1ccccc1	x	n	x	x	x	x
CCc1ccc(OCC(=O)N/N=C/c2cc([N+](=O)[O-])ccc2N2CCCCCC2)cc1	n	n	n	n	n	-6.7
C/C(CCc1oc2c(Br)cc(Br)cc2c1-c1ccc(C)o1)=N\O	n	n	n	15	n	n
N#C/C(=C\c1c(Oc2ccc(Cl)cc2)nc2ccccn2c1=O)C(=O)NC1CCS(=O)(=O)C1 (stereo not drawn)	-4.4	n	n	n	n	n

Screening data: PubChem, Johns Hopkins Ion Channel Center
